According to ChEMBL document CHEMBL3632616, “Fluorination Patterning: A Study of Structural Motifs That Impact Physicochemical Properties of Relevance to Drug Discovery” (J Med Chem, 2015):
Converted amounts (≈) assume the structure as drawn.

Experiments:
[1] = Aqueous solubility of the compound at pH 6.5; type: physicochemical
[2] = Lipophilicity, Log P of the compound; type: physicochemical; details: octanol/water
[3] = Intrinsic clearance in rat liver microsomes assessed per mg of protein; type: ADME; details: read-out: CLH
Method in brief: (§1)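 Compound incubated with liver microsomes (human for line 2, rat for line 3) and its concentration followed at up to 8 successive time points. Intrinsic pseudo-first-order decay rate constant (Clint) taken from linear regression of those concentrations and normalised to microsomal protein. Upper and lower bounds are 95% confidence levels from the regression.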

[4] = Intrinsic clearance in human liver microsomes assessed per mg of protein; type: ADME; details: read-out: CLH; method in brief: as §1

solubility [1]	logP [2]	microsomal CLint [3]	microsomal CLint [4]	Compound
200 µM (≈ 31.8 µg/mL)	3.3	182 µL/min/mg	513 µL/min/mg	CCCc1c[nH]c2ccccc12
–	2.8	–	–	C[C@@H](F)[C@H](F)Cc1c[nH]c2ccccc12 (racemic)
182 µM (≈ 38.1 µg/mL)	3.1	644 µL/min/mg	271 µL/min/mg	CCC(F)(F)Cc1c[nH]c2ccccc12
277 µM (≈ 58 µg/mL)	2.8	492 µL/min/mg	245 µL/min/mg	FCC(F)CCc1c[nH]c2ccccc12 (stereo unspecified)
–	2.8	–	–	C[C@H](F)[C@H](F)Cc1c[nH]c2ccccc12 (racemic)
115 µM (≈ 24.1 µg/mL)	3	584 µL/min/mg	321 µL/min/mg	CC(F)(F)CCc1c[nH]c2ccccc12
30 µM (≈ 6.4 µg/mL)	3.1	290 µL/min/mg	410 µL/min/mg	FC(F)(F)CCc1c[nH]c2ccccc12
–	2.7	–	–	FC[C@H](F)[C@H](F)Cc1c[nH]c2ccccc12 (racemic)
–	2.9	294 µL/min/mg	372 µL/min/mg	FC(F)CCc1c[nH]c2ccccc12
–	2.7	–	–	FC[C@@H](F)[C@H](F)Cc1c[nH]c2ccccc12 (racemic)

Compound	solubility [1]	logP [2]	microsomal CLint [3]	microsomal CLint [4]
CC(F)(F)Cc1c[nH]c2ccccc12	820 µM (≈ 160 µg/mL)	2.8	226 µL/min/mg	508 µL/min/mg
FCCCc1c[nH]c2ccccc12	–	2.8	–	–
FCC(F)Cc1c[nH]c2ccccc12 (stereo unspecified)	> 1720 µM	2.5	142 µL/min/mg	212 µL/min/mg
